According to ChEMBL document CHEMBL1122608, “Nitrogen bridgehead compounds. 44. New antiallergic 4H-pyrido[1,2-a]pyrimidin-4-ones. 4” (1984):

Experiments:
Rattus norvegicus [1] = test: Antiallergic activity by passive cutaneous anaphylaxis test after intravenous administration.; format: functional; conditions: read-out: ID50 (the source's name)
Procedure, shortened: (§1)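 Adult female Sprague-Dawley rats (200 g, five per group) sensitized intradermally at two sites with rat reaginic anti-ovalbumin serum; after 48 h, challenged with chicken ovalbumin 20 mg/kg plus Evans blue 40 mg/kg. Compound iv at 32, 3.2, 0.32 µmol/kg at challenge. Dermal bluing area measured 30 min later; ≥3 doses, ID50 from dose-response regression; Student's t test.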

Rattus norvegicus [2] = test: Antiallergic activity was evaluated by passive cutaneous anaphylaxis test after intra venous administration; insoluble; format: functional, organism-based; procedure, shortened: as §1
Rattus norvegicus [3] = test: Inhibition of histamine release by 50% in rats after intra peritoneal administration; format: functional
Procedure, shortened: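 Male Sprague-Dawley rats (~250 g, six per group) passively sensitized ip with anti-ovalbumin reaginic serum, challenged 4 h later with ip ovalbumin 1 mg/rat; compound ip 30 s before antigen, ≥3 doses. Peritoneal fluid taken 3 min post-challenge, centrifuged at 150 g; histamine in supernatant measured fluorometrically (autoanalyzer). ID50 from dose-response regression curve; Student's t test.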

Rattus norvegicus [4] = test: Inhibition of Evans blue extravasation by 50% in rats after intra peritoneal administration; format: functional
Procedure, shortened: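 Male Sprague-Dawley rats (~250 g, six per group) sensitized ip with 1 mL anti-ovalbumin reaginic serum; 4 h later Evans blue iv, then ovalbumin 1 mg/rat ip in Tris buffer. Compound ip 30 s before challenge, ≥3 doses. Peritoneal fluid collected at 3 min; extravasated dye read at 615 nm. ID50 from dose-response regression; Student's t test.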

SMILES	ED50 (Rattus norvegicus [1]) [µmol/kg]	further results
CC1CCC(/C=N/c2ccc(O)cc2)=C2NC=C(C(=O)O)C(=O)N21 (centres undefined)	1.2	
CCOC(=O)C1=CNC2=C(/C=N/c3ccccc3)CCC(C)N2C1=O (centres undefined)		ID50 (Rattus norvegicus [2]): Insoluble
CC1CCC(/C=N/c2ccc(F)cc2)=C2NC=C(C(=O)O)C(=O)N21 (centres undefined)	10.6	
C[C@@H]1CC/C(=N\Nc2ccccc2)c2ncc(C(=O)O)c(=O)n21	54.8	
CC1CCC(/C=N/c2ccccc2C(=O)O)=C2NC=C(C(=O)O)C(=O)N21 (centres undefined)	1.11	ID50 (Rattus norvegicus [3]): 10 nmol/kg; ID50 (Rattus norvegicus [4]): 140 nmol/kg
CC1CCC(/C=N/c2cccc(Cl)c2)=C2NC=C(C(=O)O)C(=O)N21 (centres undefined)		ID50 (Rattus norvegicus [2]): Insoluble
CC1CCC(/C=N/c2ccccc2O)=C2NC=C(C(=O)O)C(=O)N21 (centres undefined)	4.11	
CC1CCC(/C=N/c2cccnc2)=C2NC=C(C(=O)O)C(=O)N21 (centres undefined)	2.4	ID50 (Rattus norvegicus [3]): 100 nmol/kg; ID50 (Rattus norvegicus [4]): 360 nmol/kg
Cc1nc2n(c(=O)c1/C=C/C(=O)O)C(C)CC/C2=N\Nc1ccccc1 (centres undefined)	0.29	
CC1CCC(/C=N/c2ccccc2F)=C2NC=C(C(=O)O)C(=O)N21 (centres undefined)	14.5	
CC1CC(/C=N/c2ccccc2)=C2NC=C(C(=O)O)C(=O)N21 (centres undefined)	20.2	
CC1CCC(/C=N/c2ccc3ccccc3c2)=C2NC=C(C(=O)O)C(=O)N21 (centres undefined)		ID50 (Rattus norvegicus [2]): Insoluble
O=C(O)C1=CNC2=C(/C=N/c3ccccc3)CCN2C1=O	15.4	
CC1CC(/C=N/c2ccccc2C(=O)O)=C2NC=C(C(=O)O)C(=O)N2C1 (centres undefined)	48.1	
CC1CCN2C(=O)C(C(=O)O)=CNC2=C1/C=N/c1ccccc1C(=O)O (centres undefined)	100	
Cc1cccc(/N=C/C2=C3NC=C(C(=O)O)C(=O)N3[C@H](C)CC2)c1	66.9	
CC1CCC(/C=N/c2ccc(Cl)cc2)=C2NC=C(C(=O)O)C(=O)N21 (centres undefined)		ID50 (Rattus norvegicus [2]): Insoluble
CC1CCN2C(=O)C(C(=O)O)=CNC2=C1/C=N/c1ccccc1 (centres undefined)		ID50 (Rattus norvegicus [2]): Insoluble
CC1CCCc2ncc(C(=O)O)c(=O)n21 (centres undefined)	240	
O=C(O)C1=CNC2=C(/C=N/c3ccccc3C(=O)O)CCCCN2C1=O	68.7	
C[C@@H]1CC/C(=N\Nc2ccccc2)c2ncc(/C=C/C(=O)O)c(=O)n21	> 100	
CCOc1cccc(/N=C/C2=C3NC=C(C(=O)O)C(=O)N3C(C)CC2)c1 (centres undefined)		ID50 (Rattus norvegicus [2]): Insoluble
CC1CCC(/C=N/c2cccc(Br)c2)=C2NC=C(C(=O)O)C(=O)N21 (centres undefined)		ID50 (Rattus norvegicus [2]): Insoluble
CC1CCC(/C=N/c2ccc(C(F)(F)F)cc2)=C2NC=C(C(=O)O)C(=O)N21 (centres undefined)	> 100	

SMILES	ED50 (Rattus norvegicus [1]) [µmol/kg]	further results
CC1CCC(/C=N/c2cccc(C(=O)O)c2)=C2NC=CC(=O)N21 (centres undefined)	> 100	
C[C@H]1CC/C(=N\Nc2ccccc2)c2ncc(/C=C/C(=O)O)c(=O)n21	0.15	
CCOC(=O)C1=CNC2=C(/C=N/c3ccc(C(=O)O)cc3)CCC(C)N2C1=O (centres undefined)	67.1	
CC1CCC(/C=N/c2ccccc2)=C2NC(c3ccccc3)=C(/C=C/C(=O)O)C(=O)N21 (centres undefined)		ID50 (Rattus norvegicus [2]): Insoluble
O=C(O)C1=CNC2=C(/C=N/c3ccccc3C(=O)O)CCCN2C1=O	22.9	
Cc1ccc(/N=C/C2=C3NC=C(C(=O)O)C(=O)N3C(C)CC2)cc1 (centres undefined)	3.6	
CCOc1ccc(/N=C/C2=C3NC=C(C(=O)O)C(=O)N3C(C)CC2)cc1 (centres undefined)	8.96	
CC(=O)c1ccc(/N=C/C2=C3NC=C(C(=O)O)C(=O)N3C(C)CC2)cc1 (centres undefined)	0.75	
CC1CCC(/C=N/c2ccccc2)=C2NC=C(C(=O)O)C(=O)N21 (centres undefined)		ID50 (Rattus norvegicus [2]): Insoluble
CCOC(=O)C1=CNC2=C(/C=N/c3ccccc3C(=O)O)CCC(C)N2C1=O (centres undefined)	24.8	
CC1CCC(/C=N/c2ccc(CC(=O)O)cc2)=C2NC=C(C(=O)O)C(=O)N21 (centres undefined)	5.8	ID50 (Rattus norvegicus [3]): 110 nmol/kg; ID50 (Rattus norvegicus [4]): 280 nmol/kg
CC1CC/C(=N\Nc2ccccc2)c2ncc(/C=C/C(=O)O)c(=O)n21 (centres undefined)	0.27	
CCOC(=O)C1=CNC2=C(/C=N/c3cccc(C(=O)O)c3)CCC(C)N2C1=O (centres undefined)	100	
O=C(O)c1cnc2n(c1=O)CCCC/C2=N\Nc1ccccc1	14.4	
COc1ccc(/N=C/C2=C3NC=C(C(=O)O)C(=O)N3C(C)CC2)cc1 (centres undefined)		ID50 (Rattus norvegicus [2]): Insoluble
CC1CCC(/C=N/c2ccc([N+](=O)[O-])cc2)=C2NC=C(C(=O)O)C(=O)N21 (centres undefined)		ID50 (Rattus norvegicus [2]): Insoluble
CC1CCC(/C=N/c2ccc(Br)cc2)=C2NC=C(C(=O)O)C(=O)N21 (centres undefined)		ID50 (Rattus norvegicus [2]): Insoluble
Cc1cccc(/N=C/C2=C3NC=C(C(=O)O)C(=O)N3[C@@H](C)CC2)c1	0.02	
CC1CCC(/C=N/c2ccc(C(=O)O)cc2)=C2NC=CC(=O)N21 (centres undefined)	> 100	
C[C@H]1CC/C(=N\Nc2ccccc2)c2ncc(C(=O)O)c(=O)n21	0.3	ID50 (Rattus norvegicus [3]): 1 nmol/kg; ID50 (Rattus norvegicus [4]): 5 nmol/kg
Cc1cccc(/N=C/C2=C3NC=C(C(=O)O)C(=O)N3C(C)CC2)c1 (centres undefined)	0.8	ID50 (Rattus norvegicus [3]): 2 nmol/kg; ID50 (Rattus norvegicus [4]): 130 nmol/kg
CC1CCC(=NNc2ccccc2)c2ncc(C(=O)O)c(=O)n21 (centres undefined)	0.6	
O=C([O-])c1cc(=O)c2c(OCC(O)COc3cccc4oc(C(=O)[O-])cc(=O)c34)cccc2o1.[Na+].[Na+] [CROMOLYN SODIUM]	1	ID50 (Rattus norvegicus [3]): 16 nmol/kg; ID50 (Rattus norvegicus [4]): 55 nmol/kg
